From PubChem BioAssay
The source made the active and inactive calls.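 The calls were made as follows: active = active in primary screen and both duplicates, each dropping signal beyond three positive-control SD with fluorescence still positive; inactive = the rest.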

Target: Short transient receptor potential channel 6 (Mus musculus) (UniProt Q61143)
Assay: inhibition of mouse TRPC6 channel, confirmation, selectivity assay for TRPC4 inhibitor project, cell-based, HEK293, membrane potential dye, duplicate (AID 434948)
Settings: HEK293 TRPC6, membrane potential dye fluorescence, at 10 µM, stimulated with maximal-effect acetylcholine; active compounds read high
In short: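 Times: 45 min RT dye load, 110 s compound, 110 s agonist read | Assay system: HEK293 cells expressing mouse TRPC6 channel | Detection: Kinetic membrane potential dye fluorescence | Replicates: Duplicate testing | Read-out: Control-normalized integrated fluorescence ratio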

Sequence of Short transient receptor potential channel 6 (Mus musculus) (Q61143 whole entry, looked up): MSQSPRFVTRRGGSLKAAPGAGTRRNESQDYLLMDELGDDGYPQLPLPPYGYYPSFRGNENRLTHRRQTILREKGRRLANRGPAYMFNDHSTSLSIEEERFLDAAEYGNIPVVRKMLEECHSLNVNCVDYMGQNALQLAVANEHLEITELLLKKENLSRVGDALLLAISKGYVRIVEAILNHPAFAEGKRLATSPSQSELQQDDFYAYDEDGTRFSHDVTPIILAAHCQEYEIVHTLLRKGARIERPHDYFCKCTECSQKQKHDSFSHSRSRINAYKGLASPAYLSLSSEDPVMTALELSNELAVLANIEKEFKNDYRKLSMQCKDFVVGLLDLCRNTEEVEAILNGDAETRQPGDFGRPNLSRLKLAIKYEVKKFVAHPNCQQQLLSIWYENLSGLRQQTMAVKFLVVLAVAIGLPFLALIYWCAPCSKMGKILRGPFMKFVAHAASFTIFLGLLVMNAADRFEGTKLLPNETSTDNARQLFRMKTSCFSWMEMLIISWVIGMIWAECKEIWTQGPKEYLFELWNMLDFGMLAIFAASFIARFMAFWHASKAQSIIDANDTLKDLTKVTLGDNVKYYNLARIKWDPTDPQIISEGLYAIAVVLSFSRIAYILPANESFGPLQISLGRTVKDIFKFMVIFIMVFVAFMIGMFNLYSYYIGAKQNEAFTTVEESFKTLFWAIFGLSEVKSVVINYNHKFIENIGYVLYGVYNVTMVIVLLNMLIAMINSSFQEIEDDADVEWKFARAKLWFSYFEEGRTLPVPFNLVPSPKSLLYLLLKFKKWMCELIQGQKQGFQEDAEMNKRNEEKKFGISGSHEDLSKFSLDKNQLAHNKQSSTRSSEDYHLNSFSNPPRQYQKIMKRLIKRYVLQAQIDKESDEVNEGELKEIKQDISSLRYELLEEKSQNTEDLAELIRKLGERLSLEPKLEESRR

Row | Compound | outcome | inhibition
1 | CN(C)C(CNC(=O)c1oc2ccccc2c1CSc1ncn[nH]1)c1ccco1 (centres undefined) | inactive | –
2 | Cc1nn(-c2ccccc2)c(Cl)c1CN(C(=O)CCl)c1ccc(Cl)cc1 | inactive | –
3 | COc1ccccc1N1CCc2c(C)nc3c(OC)cccc3c21 | – | 29% (active)
4 | Cc1cc(CN2CCCC(C(=O)Nc3ccc(-c4nc5ccccc5[nH]4)cc3)C2)n[nH]1 (centres undefined) | inactive | –
5 | CCCCNCC1C(Oc2ccc(Cl)cc2)C(=O)N1c1ccccc1C (centres undefined) | inactive | –
6 | O=C1COc2ccc(N3C(=O)C=CC3=O)cc2N1 | inactive | –
7 | Cc1nc2scc(-c3ccccc3)c2c(=O)n1N=C1C=CC(=O)C=C1 | inactive | –
8 | CCOC(=O)C1=NN(c2ccccc2C)C2=NC(C)=C(C(=O)OC)C(c3cccc(OC)c3)N12 (centres undefined) | inactive | –
9 | N/C(Cc1cccc2ccccc12)=N\OC(=O)c1cccs1 | inactive | –
10 | CCCSc1nc(N)nc(-c2cccs2)c1C#N | inactive | –
11 | Cc1ccc(NC(=O)c2cc(N3C(=O)C=CC3=O)ccc2N2CCOCC2)cc1 | inactive | –
12 | Cc1ccc(NC(=O)CNc2ccccc2CN(C)C2CCCCC2)cc1 | inactive | –
13 | CC1(C)CC(NC(=O)c2cc(COc3cccc(C(F)(F)F)c3)on2)CCO1 (centres undefined) | inactive | –
14 | COc1ccc(C2=NN(C(=O)c3ccccc3)C(c3ccc(OC)c(OC)c3)C2)c(O)c1 (centres undefined) | inactive | –
15 | CCCn1nc([N+](=O)[O-])c(C(C#N)c2nc3ccccc3o2)c(Cl)c1=O (centres undefined) | – | 28% (active)
16 | COc1ccc(C(CNc2ccc(C(F)(F)F)cn2)N(C)C)cc1OC (centres undefined) | inactive | –
17 | COc1cccc(C2=NN(C(=O)c3ccco3)C(c3ccco3)C2)c1 (centres undefined) | inactive | –
18 | c1ccc(Cn2c(NCc3ccco3)nc3ccccc32)cc1 | inactive | –
19 | CC(=O)c1ccc2c(c1)N(C)c1ccccc1S2 | inactive | –
20 | CCOC(=O)C1CCN(CC(O)COc2ccc(C(C)(C)C)cc2)CC1 (centres undefined) | inactive | –

Row | Compound | outcome | inhibition
21 | CC(C)C1=Nc2cccc3cccc(c23)N1 | inactive | –
22 | Cc1cccc2nc(CSc3ccc(Cl)cc3)cn12 | inactive | –
23 | O=C(NC1CCCCC1)N1CCN(C(c2ccccc2)c2ccccc2)CC1 | inactive | –
24 | COc1cc(CNC2CCCC2)c(Br)cc1OCc1ccccc1 | inactive | –
25 | COc1ccc(Nc2cc(C)nc3ccc(OC)cc23)cc1 | – | 29.5% (active)
26 | Cc1ccc(NC(=S)N(CCCN(C)C)Cc2cc3cc4c(cc3[nH]c2=O)OCO4)c(C)c1 | inactive | –
27 | COc1ccc(CN2CCN(Cc3ccc(C(F)(F)F)cc3)CC2)c(OC)c1 | inactive | –
28 | Cn1cc(CNCC2CCCO2)c(-c2ccc(Oc3ccccc3)cc2)n1 (centres undefined) | inactive | –
29 | CCCCCCCCCCCCOC(=O)C[N+](C)(C)C | inactive | –
30 | CN(C)CCCN(C(=O)c1ccc(S(=O)(=O)N2CCCC2)cc1)c1nc2c(F)cc(F)cc2s1 | inactive | –
31 | C=C(c1ccc(O)cc1)c1ccc(O)cc1 | inactive | –
32 | C/C(N)=C(/C#N)C(=O)COC(=O)CC12CC3CC(CC(C3)C1)C2 | inactive | –
33 | Cc1cccc2cc(CN(CCCN(C)C)C(=S)NCCc3ccccc3)c(=O)[nH]c12 | inactive | –
34 | Nc1cc(C(F)(F)F)ccc1Nc1ccccc1 | inactive | –
35 | CCC(C)NC(C(=O)Nc1ccc(Cl)c([N+](=O)[O-])c1)c1ccccc1 (centres undefined) | inactive | –
36 | COCCn1c(SCc2cccc([N+](=O)[O-])c2)nc2ccccc2c1=O | inactive | –
37 | O=C(Nc1cccc(Cl)c1)N1CCN2C(=O)c3ccccc3C12c1ccccc1 (centres undefined) | inactive | –
38 | CC(C)n1c(NCc2c[nH]c3ccccc23)nc2ccccc21 | – | 33.5% (active)
39 | Cc1nn(-c2ccccc2)c2[nH]c(C(F)(F)F)cc(=O)c12 | inactive | –
